This is an account of results in ChEMBL document CHEMBL1926567, “Triterpenoids as inhibitors of erythrocytic and liver stages of Plasmodium infections” (Bioorg Med Chem, 2011).

The subject of one series is MCF7. As to the kind of experiment: Cytotoxicity against human MCF7 cells after 24 hrs by MTT assay. The class given is cell-based. The following applies: MCF7, 24 h. In outline:
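MCF-7 cells grown in RPMI 1640 with 10% heat-inactivated horse serum and 2 mM L-glutamine at 37 °C, 5% CO2. 2×10^4 cells/well exposed to increasing compound concentrations for 24 h. MTT added for 4 h, then 10% SDS overnight; OD at 550 nm (reference 630 nm). Percent growth inhibition calculated relative to cell and medium controls; IC50 given as mean ± SD of three experiments.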

Series [1] relates to Plasmodium falciparum. The series can be described thus: Antimalarial activity against chloroquine-sensitive Plasmodium falciparum 3D7 infected in erythrocytes after 48 hrs by SYBR green 1-based fluorescence assay. The following applies: 3D7, 48 h. The class given is functional, organism-based. Summed up:
(§1)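 P. falciparum (3D7 or Dd2) grown in fresh human erythrocytes in RPMI 1640 with 25 mM HEPES, 6.8 mM hypoxanthine and 10% AlbuMAX II, at 37 °C under 5% O2, 3–5% CO2 and N2. Ring-stage cultures at 1% parasitaemia and 2% haematocrit were exposed in duplicate to 0.156–100 µg/mL (from DMSO stocks) for 48 h at 37 °C. SYBR Green I lysis buffer was then added for 1 h in the dark; fluorescence read at ex 485/em 535 nm. IC50 is the mean of three independent experiments.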

For series [2], the system named is Plasmodium falciparum. As to the kind of experiment: Antimalarial activity against chloroquine-resistant Plasmodium falciparum Dd2 infected in erythrocytes after 48 hrs by SYBR green 1-based fluorescence assay. It counts as functional, organism-based. The following applies: Dd2, 48 h. In outline: as §1
Series [3] in a line: Selectivity index, ratio of IC50 for human MCF7 cells to IC50 for chloroquine-resistant Plasmodium falciparum Dd2. The following applies: read-out: Ratio IC50. The class given is toxicity, cell-based. Summed up:
(§2)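 MCF-7 cells were grown in RPMI 1640 with 10% heat-inactivated horse serum and 2 mM L-glutamine. Cells (2×10^4 per well) were exposed to increasing compound concentrations for 24 h at 37 °C, then given MTT for 4 h and SDS overnight; OD read at 550 nm (ref 630 nm). Growth-inhibition IC50 from three experiments.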

Series [4] is described as follows: Selectivity index, ratio of IC50 for human MCF7 cells to IC50 for chloroquine-sensitive Plasmodium falciparum 3D7. It counts as toxicity, cell-based. As to conditions: read-out: Ratio IC50. Summed up: as §2
In series [5] the test system is Plasmodium berghei. The series can be described thus: Antimalarial activity against liver stage of transgenic Plasmodium berghei expressing PbGFP-Luc-con infected in human HuH7 cells at 1 to 15 uM after 48 hrs by bioluminescence method. The class given is functional, organism-based. The following applies: Huh-7. Summed up:
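Huh-7 human hepatoma cells (12×10^3/well) seeded the day before; compounds at 1, 5 and 15 uM added 1 h before sporozoites of luciferase-expressing P. berghei PbGFP-Luc_con, freshly dissected from infected female Anopheles stephensi salivary glands. Plates centrifuged 1700g for 5 min after sporozoite addition. Luminescence read 48 h post-infection versus DMSO controls. Primaquine positive control; three independent measurements.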

Another series deals with Huh-7. As to the kind of experiment: Cytotoxicity against human HuH7 cells at 15 uM by alamar blue fluorescence assay. It counts as cell-based. As to conditions: huh-7, 15 µM. In outline: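 Huh-7 cells cultured in RPMI 1640 with 10% FCS and 10 mM HEPES pH 7 at 37 °C, 5% CO2. Cells seeded the day before, exposed to compounds (1, 5, 15 uM) and infected in parallel with the liver-stage assay. Viability read as AlamarBlue fluorescence (cell confluency), compared with DMSO controls; three independent measurements.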
Background: The colour change of resazurin is a common sign of viable cells or microbes.

The test system of a further series is Hepatocyte. The series can be described thus: Cytotoxicity against mouse primary hepatocytes at 15 uM after 24 hrs by alamar blue fluorescence assay. It counts as cell-based. Summed up:
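Mouse primary hepatocytes incubated with compounds for 24 h, then with AlamarBlue-containing medium for 1 h before fluorescence reading. Signal normalized to cells treated with 500 μM H2O2 as positive control and compared with a DMSO control at the amount present in the highest drug concentration.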

For series [6], the system named is Plasmodium berghei. As to the kind of experiment: Antimalarial activity against transgenic Plasmodium berghei expressing PbGFP-Luc-con infected in human HuH7 cells assessed as reduction of parasite motility at 15 uM by luciferase based assay. The class given is functional, organism-based. As to conditions: Huh-7.
Series [7] relates to Plasmodium berghei. As to the kind of experiment: Antimalarial activity against transgenic Plasmodium berghei expressing PbGFP-Luc-con infected in human HuH7 cells assessed as reduction of parasite invasion at 15 uM by luciferase based assay. It counts as functional, organism-based. The following applies: Huh-7.
Series [8] has as its system Plasmodium berghei. As to the kind of experiment: Antimalarial activity against transgenic Plasmodium berghei expressing PbGFP-Luc-con infected in human HuH7 cells assessed as reduction of intracellular liver stage development at 15 uM by luciferase based assay. The class given is functional, organism-based. The following applies: Huh-7.
The test system of series [9] is Plasmodium falciparum. As to the kind of experiment: Ratio of balsaminol-F IC50 to compound IC50 for chloroquine-sensitive Plasmodium falciparum 3D7. It counts as functional.
The subject of series [10] is Plasmodium falciparum. As to the kind of experiment: Ratio of balsaminol-F IC50 to compound IC50 for chloroquine-resistant Plasmodium falciparum Dd2. The class given is functional.

SMILES strings stand for the structures. Activity calls are given as the source filed them. The rule behind the calls is not given here.

With `CO[C@H]1C=C2[C@@H](CC[C@H](O)C2(C)C)[C@]2(C)CC[C@]3(C)[C@@H]([C@H](C)CC(C=C(C)C)O[C@@H]4O[C@H](CO)[C@@H](O)[C@H](O)[C@H]4O)CC[C@@]3(C)[C@H]12` (some centres not stated) [KUGUAGLYCOSIDE A], the IC50 was found to be 13.5 µM with MCF7, 3.9 µM with Plasmodium falciparum [1] and 4.7 µM with Plasmodium falciparum [2]. Besides, the selectivity ratio in series [3] turned out to be 2.9; in series [4], 3.5.

For `CC(C)=C[C@H](O)C[C@@H](C)[C@H]1CC[C@@]2(C)[C@@H]3[C@@H](O[C@@H]4O[C@H](CO)[C@@H](O)[C@H](O)[C@H]4O)C=C4[C@@H](CC[C@H](O)C4(C)C)[C@]3(C)CC[C@]12C` [BALSAMINOSIDE C], the half-inhibitory concentration (IC50) was found to be 23.9 µM in the series with MCF7, 3.4 µM in the series with Plasmodium falciparum [1] and 7.2 µM with Plasmodium falciparum [2]. For the same compound, in the series with Plasmodium berghei [5], the result was Active. The selectivity ratio in [3] was found to be 3.3; in series [4], 7.

For the compound `CC(C)=C[C@@H](C[C@@H](C)[C@H]1CC[C@@]2(C)[C@@H]3[C@@H](OC(=O)c4ccccc4)C=C4[C@@H](CC[C@H](OC(=O)c5ccccc5)C4(C)C)[C@]3(C)CC[C@]12C)OC(=O)c1ccccc1` [TRIBENZOYLBALSAMINOL F], the values for the IC50 in the series on MCF7, with Plasmodium falciparum [1] and with Plasmodium falciparum [2] were above 133 µM, 57.3 µM and 68.4 µM, respectively. Moreover, the outcome with Plasmodium berghei [5] was Active. The selectivity ratio in series [3] was above 2; in [4], above 2.3.

With `CC(C)=C[C@H](O)C[C@@H](C)[C@H]1CC[C@@]2(C)[C@@H]3[C@@H](O)C=C4[C@@H](CC[C@H](O)C4(C)C)[C@]3(C)CC[C@]12C` (relative stereo) [BALSAMINOL F], the results for the half-maximal inhibitory concentration (IC50) with MCF7, with Plasmodium falciparum [1] and in the series with Plasmodium falciparum [2] were 27.3 µM, 18 µM and 20 µM, respectively. The Activity result with Huh-7 and with Hepatocyte was “Toxic” each time. The outcome with Plasmodium berghei [6] and with Plasmodium berghei [7] was inactive. In addition, the result in the series with Plasmodium berghei [5] and in the series on Plasmodium berghei [8] was Active. The selectivity ratio in series [3] was found to be 1.4; in [4], 1.5.

With `CC(=O)O[C@H]1C=C2[C@@H](CC[C@H](OC(C)=O)C2(C)C)[C@]2(C)CC[C@]3(C)[C@@H]([C@H](C)C[C@H](C=C(C)C)OC(C)=O)CC[C@@]3(C)[C@H]12` [TRIACETYLBALSAMINOL F], the figures for the concentration for half-maximal inhibition (IC50) with MCF7, in the series on Plasmodium falciparum [1] and with Plasmodium falciparum [2] were above 133 µM, 0.8 µM and 0.4 µM, respectively. Besides, the Activity entry in the series with Huh-7 and in the series on Hepatocyte was “Non-toxic” in each case. The outcome in the series on Plasmodium berghei [6] and in the series on Plasmodium berghei [7] was inactive. In addition, the “Ratio IC50” value in the series with Plasmodium falciparum [9] was determined as 22.5; in the series with Plasmodium falciparum [10], 50. The result in the series with Plasmodium berghei [5] and in the series with Plasmodium berghei [8] was Active. Moreover, the selectivity ratio in [3] is above 343; in [4], above 162.

For `CC(C)=C[C@H](O)C[C@@H](C)[C@H]1CC[C@@]2(C)[C@@H]3[C@@H](O[C@@H]4O[C@H](CO)[C@@H](O)[C@@H](O)[C@H]4O)C=C4[C@@H](CC[C@H](O)C4(C)C)[C@]3(C)CC[C@]12C` (relative stereo) [BALSAMINOSIDE B], the IC50 in the series on MCF7 is 14.2 µM; in the series with Plasmodium falciparum [1], 2.9 µM; in the series on Plasmodium falciparum [2], 6.3 µM. Further, the Activity result in the series with Huh-7 and in the series on Hepatocyte was “Toxic” each time. The result in the series with Plasmodium berghei [6] and with Plasmodium berghei [7] was inactive. The outcome with Plasmodium berghei [5] and with Plasmodium berghei [8] was Active. Besides, the selectivity ratio in [3] came out at 2.3; in series [4], 4.8.

As a reminder, the IC50 is the midpoint of a concentration-inhibition curve. Read a low IC50 as greater potency.
